Results as given in ChEMBL document CHEMBL1142192, “Natural polymorphisms in the human immunodeficiency virus type 2 protease can accelerate time to development of resistance to protease inhibitors” (Antimicrob Agents Chemother, 2007).

Columns and labels:
Format in all cases: functional, organism-based
[1] = test system: Human immunodeficiency virus 1; test: Antiviral activity against HIV1 isolate 5512 with M36I/M and V82T mutation in CBMCs
Procedure, shortened: (§1)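 PI-selected variants were obtained by weekly culture passage with escalating drug, 0.05 μM rising to 0.25–10 μM, and phenotyped at week 38. Cord blood mononuclear cells were infected for 2 h and plated onto fivefold drug dilutions from 0.00064 to 10 μM at 37°C, 5% CO₂. Cells were refed with drug on day 3. Day-7 culture-fluid RT activity gave IC50. Means come from at least two experiments, each in duplicate. Fold change is relative to wild-type virus.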

[2] = test system: Human immunodeficiency virus 2; test: Antiviral activity against wild type HIV2 in CBMCs
Procedure, shortened: (§2)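 Cord blood mononuclear cells were infected for 2 h with wild-type virus (HIV-1: subtype B clinical isolate 5512; HIV-2: isolates CBL-20, CBL-23, MVP-15132). Cells were plated onto fivefold drug dilutions (0.00064–10 μM) at 37°C, 5% CO₂, and refed with drug-containing medium on day 3. RT enzyme assay was run on day 7, and IC₅₀ fitted. Means of ≥2 independent experiments, each in duplicate.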

[3] = test system: Human immunodeficiency virus 2; test: Antiviral activity against HIV2 isolate CBL20, CBL23, MVP15132 with […] and L90M mutation in CBMCs; procedure, shortened: as §1
[4] = test system: Human immunodeficiency virus 2; test: Antiviral activity against HIV2 isolate CBL20, CBL23, MVP15132 with 154M mutation in CBMCs; procedure, shortened: as §1
[5] = test system: Human immunodeficiency virus 2; test: Antiviral activity against HIV2 isolate CBL20, CBL23, MVP15132 with 182L mutation in CBMCs; procedure, shortened: as §1
[6] = test system: Human immunodeficiency virus 2; test: Antiviral activity against HIV2 isolate CBL20, CBL23, MVP15132 with […] and […] mutation in CBMCs; procedure, shortened: as §1
[7] = test system: Human immunodeficiency virus 1; test: Antiviral activity against wild type HIV1 in CBMCs; procedure, shortened: as §2
[8] = test system: Human immunodeficiency virus 1; test: Antiviral activity against HIV1 isolate 5512 with D30N, […] and […] mutation in CBMCs; procedure, shortened: as §1
[9] = test system: Human immunodeficiency virus 2; test: Antiviral activity against HIV2 isolate CBL20, CBL23, MVP15132 with […] and L99F mutation in CBMCs; procedure, shortened: as §1
[10] = test system: Human immunodeficiency virus 2; test: Antiviral activity against HIV2 isolate CBL20, CBL23, MVP15132 with V62A and L99F mutation in CBMCs; procedure, shortened: as §1
[11] = test system: Human immunodeficiency virus 2; test: Antiviral activity against HIV2 isolate CBL20, CBL23, MVP15132 with 150V mutation in CBMCs; procedure, shortened: as §1
[12] = test system: Human immunodeficiency virus 1; test: Antiviral activity against HIV1 isolate 5512 with […] and M46L mutation in CBMCs; procedure, shortened: as §1
[13] = test system: Human immunodeficiency virus 2; test: Antiviral activity against HIV2 isolate CBL20, CBL23, MVP15132 with 182F mutation in CBMCs; procedure, shortened: as §1

Compound | IC50 [1] [nM] | IC50 [2] [nM] | IC50 [3] [nM] | IC50 [4] [nM] | IC50 [5] [nM] | IC50 [6] [nM] | IC50 [7] [nM] | IC50 [8] [nM] | IC50 [9] [nM] | IC50 [10] [nM] | IC50 [11] [nM] | IC50 [12] [nM] | IC50 [13] [nM]
CC(C)(C)NC(=O)[C@@H]1CN(Cc2cccnc2)CCN1C[C@@H](O)C[C@@H](Cc1ccccc1)C(=O)N[C@H]1c2ccccc2C[C@H]1O [INDINAVIR] | 14 | 16 | 1110 | 236 | 64 | 388 | 27 | 25 | 825 | 143 | 72 | 45 | 544
CCC[C@@]1(CCc2ccccc2)CC(O)=C([C@H](CC)c2cccc(NS(=O)(=O)c3ccc(C(F)(F)F)cn3)c2)C(=O)O1 [TIPRANAVIR] | 192 | 160 | 145 | 1110 | 4440 | 2030 | 92 | 1 | 2910 | 524 | 316 | 42 | 306
Cc1cccc(C)c1OCC(=O)N[C@@H](Cc1ccccc1)[C@@H](O)C[C@H](Cc1ccccc1)NC(=O)[C@H](C(C)C)N1CCCNC1=O [LOPINAVIR] | 7 | 4 | 524 | 481 | 75 | 375 | 2 | – | 414 | 496 | 203 | 1 | 145
CC(C)CN(C[C@@H](O)[C@H](Cc1ccccc1)NC(=O)O[C@H]1CCOC1)S(=O)(=O)c1ccc(N)cc1 [AMPRENAVIR] | 3 | 440 | > 10000 | > 10000 | 528 | > 10000 | 26 | 19 | > 10000 | 98 | > 10000 | 116 | 965
Cc1c(O)cccc1C(=O)N[C@@H](CSc1ccccc1)[C@H](O)CN1C[C@H]2CCCC[C@H]2C[C@H]1C(=O)NC(C)(C)C [NELFINAVIR] | 10 | 64 | 2560 | 624 | 106 | 1750 | 14 | 677 | 2240 | 961 | 132 | 31 | 244
